The record followed here is ChEMBL document CHEMBL3112517, “Identification of dihydrostilbenes in Pholidota chinensis as a new scaffold for GABAA receptor modulators” (Bioorg Med Chem, 2014).

For assay [1], the species on record is Rattus norvegicus. The assay can be described thus: Allosteric modulation of rat GABAA alpha1beta2gamma2S receptor expressed in Xenopus laevis oocytes assessed as potentiation of EC3 to 10 GABA-induced chloride ion current at holding potential -70 mV at 1 to 300 uM by two-microelectrode voltage clamp assay relative to GABA-treated control. The class given is cell-based. The gist of the method: (§1)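 Stage V–VI Xenopus laevis oocytes were injected with 50 nL of rat α1, β2 and γ2S cRNA mixed 1:1:10 (about 300–3000 pg/nL per subunit), stored at 18 °C in ND96, and recorded on days 1–5. Two-electrode clamp was at −70 mV in pH 7.4 HEPES bath. Compound was applied by fast perfusion with GABA EC3–10, in 1% DMSO final. Enhancement = I(GABA+Comp)/IGABA − 1.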

Assay [2] is described as follows: (§2) Allosteric modulation of rat GABAA alpha1beta2gamma2S receptor expressed in Xenopus laevis oocytes assessed as potentiation of EC3 to 10 GABA-induced chloride ion current at holding potential -70 mV by two-microelectrode voltage clamp assay. Format: cell-based. An outline of the steps:
as §1

The species named for assay [3] is Rattus norvegicus. Described as §2. Format: cell-based. An outline of the steps: as §1
Assay [4] deals with T1, GABA A receptor alpha-3/beta-2/gamma-2 (Homo sapiens, UniProt P18507+P34903+P47870).
T1 sequence (P47870 whole entry): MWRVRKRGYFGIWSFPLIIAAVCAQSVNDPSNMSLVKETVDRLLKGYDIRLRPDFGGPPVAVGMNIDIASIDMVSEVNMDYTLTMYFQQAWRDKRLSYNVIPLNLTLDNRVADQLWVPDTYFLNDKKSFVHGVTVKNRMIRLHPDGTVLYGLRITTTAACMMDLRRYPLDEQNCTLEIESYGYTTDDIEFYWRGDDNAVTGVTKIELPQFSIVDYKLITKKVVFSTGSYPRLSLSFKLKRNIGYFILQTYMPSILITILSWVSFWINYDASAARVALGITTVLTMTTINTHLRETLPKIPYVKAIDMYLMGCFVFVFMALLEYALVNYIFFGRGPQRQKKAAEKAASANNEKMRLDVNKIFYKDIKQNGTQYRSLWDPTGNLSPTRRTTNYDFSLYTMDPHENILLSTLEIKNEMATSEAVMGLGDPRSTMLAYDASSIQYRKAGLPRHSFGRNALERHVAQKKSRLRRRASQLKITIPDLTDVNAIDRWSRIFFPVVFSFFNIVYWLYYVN
T1 sequence (P18507 whole entry): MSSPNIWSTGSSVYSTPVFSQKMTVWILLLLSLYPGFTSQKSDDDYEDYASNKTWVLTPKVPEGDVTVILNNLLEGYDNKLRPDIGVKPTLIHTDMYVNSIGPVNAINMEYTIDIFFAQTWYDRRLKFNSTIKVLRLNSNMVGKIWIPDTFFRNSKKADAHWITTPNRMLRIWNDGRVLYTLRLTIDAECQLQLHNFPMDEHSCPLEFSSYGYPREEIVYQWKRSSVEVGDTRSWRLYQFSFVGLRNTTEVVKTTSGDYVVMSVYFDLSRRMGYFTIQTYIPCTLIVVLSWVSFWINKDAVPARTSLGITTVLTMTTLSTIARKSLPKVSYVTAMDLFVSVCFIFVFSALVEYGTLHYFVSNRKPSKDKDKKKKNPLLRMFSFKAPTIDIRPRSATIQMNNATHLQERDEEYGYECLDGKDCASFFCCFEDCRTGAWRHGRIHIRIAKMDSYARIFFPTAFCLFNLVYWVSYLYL
T1 sequence (P34903 whole entry): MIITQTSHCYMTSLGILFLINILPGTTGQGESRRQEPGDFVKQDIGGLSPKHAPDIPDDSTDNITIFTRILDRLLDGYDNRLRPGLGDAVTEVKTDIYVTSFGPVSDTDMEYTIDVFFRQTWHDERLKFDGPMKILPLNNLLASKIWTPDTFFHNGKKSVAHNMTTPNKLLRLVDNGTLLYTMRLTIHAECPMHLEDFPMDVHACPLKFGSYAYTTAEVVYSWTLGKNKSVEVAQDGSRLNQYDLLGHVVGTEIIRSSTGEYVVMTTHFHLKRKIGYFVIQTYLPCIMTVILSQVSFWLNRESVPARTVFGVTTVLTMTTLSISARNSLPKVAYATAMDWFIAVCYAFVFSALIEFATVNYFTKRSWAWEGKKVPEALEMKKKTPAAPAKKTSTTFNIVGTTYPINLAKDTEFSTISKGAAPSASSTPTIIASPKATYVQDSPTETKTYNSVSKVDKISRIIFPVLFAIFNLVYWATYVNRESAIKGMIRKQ
As to the kind of experiment: Modulation of GABAA alpha3beta2gamma2S receptor (unknown origin) expressed in Xenopus laevis oocytes assessed as potentiation of EC3 to 10 GABA-induced chloride ion current at holding potential -70 mV by two-microelectrode voltage clamp assay. Format: cell-based.

The nature of assay [5]: Modulation of GABAA alpha5beta2gamma2S receptor (unknown origin) expressed in Xenopus laevis oocytes assessed as potentiation of EC3 to 10 GABA-induced chloride ion current at holding potential -70 mV by two-microelectrode voltage clamp assay. Format: cell-based. The note with it: Homo sapiens.
The target in assay [6] is T2, GABA A receptor alpha-2/beta-2/gamma-2 (Homo sapiens, UniProt P18507+P47869+P47870).
T2 sequence (P47870 whole entry): T1 sequence (P47870 whole entry)
T2 sequence (P18507 whole entry): T1 sequence (P18507 whole entry)
T2 sequence (P47869 whole entry): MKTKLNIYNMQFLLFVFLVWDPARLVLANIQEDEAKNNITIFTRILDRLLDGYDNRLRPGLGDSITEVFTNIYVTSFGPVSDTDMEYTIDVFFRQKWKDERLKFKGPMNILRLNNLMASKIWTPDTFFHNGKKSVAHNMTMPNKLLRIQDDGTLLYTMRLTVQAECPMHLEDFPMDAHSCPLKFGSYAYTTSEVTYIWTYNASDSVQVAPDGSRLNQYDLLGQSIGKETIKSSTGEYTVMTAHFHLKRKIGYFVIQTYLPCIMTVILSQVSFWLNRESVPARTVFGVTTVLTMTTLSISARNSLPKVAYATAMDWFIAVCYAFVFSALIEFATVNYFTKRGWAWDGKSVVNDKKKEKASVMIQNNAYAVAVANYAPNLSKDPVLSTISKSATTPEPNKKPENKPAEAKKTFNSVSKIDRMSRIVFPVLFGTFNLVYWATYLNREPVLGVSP
The assay can be described thus: Modulation of GABAA alpha2beta2gamma2S receptor (unknown origin) expressed in Xenopus laevis oocytes assessed as potentiation of EC3 to 10 GABA-induced chloride ion current at holding potential -70 mV by two-microelectrode voltage clamp assay. Format: cell-based.

The nature of assay [7]: Potency index, ratio of compound activity for modulation of rat GABAA alpha1beta2gamma2S receptor assessed as EC3 to 10 GABA-induced chloride ion current to midazolam activity for modulation of GABAA alpha1beta2gamma2S receptor (unknown origin) assessed as potentiation of EC5 to 10 GABA-induced chloride ion current.
The species entered for assay [8] is Homo sapiens. As to the kind of experiment: Modulation of GABAA alpha5beta2gamma2S receptor (unknown origin) expressed in Xenopus laevis oocytes assessed as potentiation of EC3 to 10 GABA-induced chloride ion current at holding potential -70 mV at 1 to 300 uM by two-microelectrode voltage clamp assay relative to GABA-treated control. Format: cell-based.
The species named for assay [9] is Rattus norvegicus. The assay can be described thus: Allosteric modulation of rat GABAA alpha1beta2gamma2S receptor expressed in Xenopus laevis oocytes assessed as potentiation of GABA-induced chloride ion current at holding potential -70 mV at 100 uM by two-microelectrode voltage clamp assay relative to GABA-treated control. The class given is cell-based. An outline of the steps:
as §1

With `COc1cc(O)cc(CCc2cccc(O)c2)c1` [BATATASIN III], the Imax in assay [1] is 1510%; in assay [8], 1380%. In addition, the EC50 (usually the concentration needed to bring the measured effect to its halfway point) in assay [2] is 52.5 µM; in assay [4], 67.3 µM; in assay [5], 46.7 µM; in assay [6] it was 80.8 µM. The Activity result was “Dose-dependent effect” in assay [3] and 628% in assay [9]. Besides, the Ratio in [7] came to 4.
